Source: PubChem (Broad Institute)
Most compounds without a hit are left out; they make up all but 2.4% or so of the library.
HIV Env fusion: blocks HIV Env-driven cell-cell fusion; 1.1% of 360,000 active; inhibition, % at 12.3 µM; HeLa-JRFL Env/CEM21 cell fusion, luciferase;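 active = mean replicate inhibition score of at least 50 and every replicate individually at or above 50; inconclusive = only one of the two criteria met; inactive = mean below 50 and not all replicates reaching 50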
dFosB act-1: activators of mouse delta FosB homodimer. purified delta FosB, TAMRA-CDK5 oligo fluorescence polarization; percent of positive-control signal above neutral wells. P13346. activation, % at 25 µM. 0.99% of 340,000 active. AID 493131;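 active = mean activation above about 17%, with every replicate also reaching it, limit read from the data, passing the limit was not always enough; inconclusive = only one of the two conditions met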
Target sequence (P13346 whole entry, looked up): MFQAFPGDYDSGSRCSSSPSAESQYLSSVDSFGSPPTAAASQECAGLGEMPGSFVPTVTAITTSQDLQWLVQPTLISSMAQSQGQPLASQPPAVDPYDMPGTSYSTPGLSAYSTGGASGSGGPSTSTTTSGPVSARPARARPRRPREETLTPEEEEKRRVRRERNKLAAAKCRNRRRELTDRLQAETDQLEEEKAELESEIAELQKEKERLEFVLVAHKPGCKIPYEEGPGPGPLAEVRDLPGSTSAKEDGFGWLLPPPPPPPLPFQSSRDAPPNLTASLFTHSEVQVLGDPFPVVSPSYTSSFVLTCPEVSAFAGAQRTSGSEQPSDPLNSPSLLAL
INS-1E GSIS act: primary screen for activators of insulin secretion dependent on glucose, INS-1E cells, GLuc reporter luminescence; activation, % at 16.6 µM; 0.61% of 370,000 active; INS-1E GLuc reporter insulin secretion, 2-3 h;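 active = lowest replicate activation of at least 40%, so every replicate reaches that level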
miR122 inh: blocks miR-122 activity in Huh7 sensor cells; activation (reporter increase), % at 12.5 µM; 0.3% of 340,000 active; Huh7 miR-122 Renilla luciferase sensor, 48 h; neutral wells = 0, positive control = 100;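 active = mean replicate activation score at least 90 and every replicate individually at or above 90; inconclusive = only one of the two criteria met; inactive = neither criterion met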;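 note: higher luciferase means less miR-122 activity so hits act as miR-122 inhibitors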
Cneo AK release: causes C. neoformans cell lysis; AID 651654; 0.2% of 360,000 active; lysis activity, % at 15 µM; adenylate kinase release luminescence, 4 h; normalised: neutral wells 0, clomiphene wells 100;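 active = mean lysis activity across replicates of at least 80%, whatever share of replicates individually reach that level; inactive = mean lysis activity below 80%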
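Schedule: static 4 h at 37 °C with compound, 1 h detection; system: C. neoformans cells; benchmarks: Clomiphene as positive control; buffer or medium: fresh YPD medium; measure: luminescence rise reflecting yeast cell lysis; measured by: luminescent adenylate kinase detection reagent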
Rtt109 Vps75: blocks Candida albicans Rtt109/Vps75 acetyltransferase activity; purified Rtt109/Vps75, ThioGlo CoA-SH fluorescence, 4 h; inhibition, % at 34.9 µM; 0.16% of 330,000 active; AID 540336;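 active = inhibition of at least 50% in every replicate; inconclusive = best replicate reaches 50% inhibition but some replicates fall short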
Target sequence (Q5AAJ8 whole entry, looked up): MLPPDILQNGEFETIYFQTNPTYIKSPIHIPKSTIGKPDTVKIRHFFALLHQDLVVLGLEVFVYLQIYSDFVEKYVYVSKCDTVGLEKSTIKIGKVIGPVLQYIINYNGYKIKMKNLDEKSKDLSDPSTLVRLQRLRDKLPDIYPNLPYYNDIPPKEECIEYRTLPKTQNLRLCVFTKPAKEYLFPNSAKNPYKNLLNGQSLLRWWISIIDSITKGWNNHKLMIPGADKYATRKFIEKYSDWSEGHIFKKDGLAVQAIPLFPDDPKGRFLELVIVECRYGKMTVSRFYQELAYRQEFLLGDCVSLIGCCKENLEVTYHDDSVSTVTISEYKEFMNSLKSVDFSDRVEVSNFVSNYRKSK
dFosB act-2: enhances mouse delta FosB homodimer binding to DNA; purified delta FosB, TAMRA-CDK5 oligo fluorescence polarization; normalised: neutral wells 0, positive control 100; 2,400 tested, under 10 active; shares compounds with dFosB act-1; activation, % at 24.9 µM; AID 588690;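 active = highest replicate activation at or above 34% and every replicate reaching that threshold; inconclusive = meets only one of the two criteria; inactive = meets neither criterion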;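 note: higher polarization means more probe DNA bound by delta FosB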
Of the large screens only hits and unclear results are named; the others gave an inactive call (follow-up assays come after a bar, where shown).

COc1cccc(CN2CC3(CCN(C(C)=O)CC3)c3c(n(C)c4cc(OC)ccc34)[C@@H]2CO)c1	none (no result: HIV Env fusion, dFosB act-1, miR122 inh, Cneo AK release, Rtt109 Vps75)
O=C(Nc1ccc(-n2ccc(C(F)(F)F)n2)cc1)Nc1cccc(Cl)c1	dFosB act-1 29 (no result: miR122 inh, Cneo AK release) | dFosB act-2 inactive
C[C@H]1CCCCO[C@H](CN(C)Cc2ccc(C(F)(F)F)cc2)[C@@H](C)CN([C@@H](C)CO)C(=O)c2cc(NC(=O)Nc3ccccc3)ccc2O1	none (no result: dFosB act-1, Rtt109 Vps75)
C[C@@H]1CN([C@H](C)CO)C(=O)c2cc(NC(=O)Cn3cnnn3)ccc2O[C@H]1CN(C)C(=O)Nc1ccc2c(c1)OCO2	none (no result: HIV Env fusion, dFosB act-1, Rtt109 Vps75)
COc1ccc(Cl)cc1C(=O)NNC(=O)c1cc2ccccc2o1	dFosB act-1 35 (no result: HIV Env fusion) | dFosB act-2 inactive
O=C(N/N=C/c1ccc(Cl)c([N+](=O)[O-])c1)c1cc(-c2ccc3c4c(cccc24)CC3)n[nH]1	dFosB act-1 38 | dFosB act-2 inactive
CCCC(=O)N1CC2(CCN(C)CC2)c2c(n(C)c3cc(OC)ccc23)[C@@H]1CO	none (no result: HIV Env fusion, dFosB act-1, miR122 inh, Cneo AK release, Rtt109 Vps75)
CO[C@H](CN(C)S(=O)(=O)c1cccc(Cl)c1)[C@H](C)CN([C@H](C)CO)S(=O)(=O)c1ccc(Cl)cc1	none (no result: dFosB act-1, miR122 inh, Rtt109 Vps75)
CCOc1ccc2nc(NC3=NC(c4ccc(OC)cc4)CC(=O)N3)nc(C)c2c1 (configuration not stated)	none (no result: HIV Env fusion, miR122 inh, Cneo AK release)
CCO[C@@H]1OC(C(=O)N2CCN(Cc3ccccc3)CC2)=C[C@H](c2ccc3c(c2)OCO3)[C@H]1CCCO	none (no result: dFosB act-1, INS-1E GSIS act, miR122 inh, Rtt109 Vps75)
COc1ccc(COCC(CC(C)C)N2CCN(C(=O)c3cccc(C(F)(F)F)c3)CCC2=O)cc1 (configuration not stated)	none
COc1ccc(Cl)cc1N1C(=O)CC(Sc2ccccc2N)C1=O (configuration not stated)	dFosB act-1 38 (no result: INS-1E GSIS act) | dFosB act-2 inactive
C[C@H]1CN([C@@H](C)CO)S(=O)(=O)c2ccc(-c3ccc(C(=O)N(C)C)cc3)cc2O[C@@H]1CN(C)C(=O)C1CC1	none (no result: dFosB act-1, Cneo AK release, Rtt109 Vps75)
Cn1c(SCC(=O)c2ccc3c(c2)NC(=O)CO3)nc2ccccc21	dFosB act-1 39 (no result: miR122 inh, Cneo AK release) | dFosB act-2 inactive
Cc1ccc(CNC(=O)CCCn2c(=O)c3ccccc3n(CC(=O)NC3CCCC3)c2=O)cc1	dFosB act-1 27 (no result: HIV Env fusion, INS-1E GSIS act) | dFosB act-2 inactive
CC1CCN(c2c(NCC3CCC(C(=O)NCc4ccc(F)cc4)CC3)c(=O)c2=O)CC1 (configuration not stated)	none
N=C1C(c2nc3ccccc3s2)=C(O)CN1NC(=O)c1c[nH]c2ccccc12	dFosB act-1 26.7 (no result: miR122 inh, Cneo AK release) | dFosB act-2 inactive
Cc1cccc(NC(=O)Cn2c(=O)n(CCC(=O)NC3CCCC3)c(=O)c3ccccc32)c1	dFosB act-1 42 (no result: INS-1E GSIS act) | dFosB act-2 inactive
CC(C)Oc1ccc(C(=O)Nc2ccc(N3CCCC3)cc2)cc1	none (no result: HIV Env fusion)
Cc1ccccc1Cn1c(=O)n(CCC(=O)NCc2ccc3c(c2)OCO3)c(=O)c2ccccc21	dFosB act-1 60 (no result: INS-1E GSIS act) | dFosB act-2 inactive
Cc1cccc(NC(=O)CCC(=O)Nc2nnc(C3CCCCC3)s2)c1	dFosB act-1 30 | dFosB act-2 inactive
Cc1ccccc1C(=O)Nc1nnc(CC(=O)N/N=C/c2ccco2)s1	dFosB act-1 40 (no result: miR122 inh, Cneo AK release) | dFosB act-2 inactive
O=C1COc2ccc(C(=O)CSc3nnc(NCc4ccccc4)s3)cc2N1	dFosB act-1 43 (no result: miR122 inh, Cneo AK release) | dFosB act-2 inactive
CCOc1ccccc1CNC(=O)C1CCN(c2nnc(C)c3c(C)n(-c4ccc(C)cc4)nc23)CC1	dFosB act-1 85 | dFosB act-2 inactive
CN(C)C(=O)[C@H]1[C@H](CO)[C@H]2Cn3c(ccc(-c4ccccc4F)c3=O)[C@H]2N1C(=O)c1cnccn1	none (no result: HIV Env fusion, dFosB act-1, Rtt109 Vps75)
COc1ccc(CNC(=O)CCCCCNc2nc(=S)[nH]c3ccccc23)cc1	dFosB act-1 39 (no result: INS-1E GSIS act) | dFosB act-2 inactive
O=C(NC1CCCCC1)c1ccc(CNc2nc(=S)[nH]c3ccccc23)cc1	dFosB act-1 19 | dFosB act-2 inactive
Cc1ccc(-n2nc3c(=O)n(C(C)C(=O)NCc4ccccc4Cl)nc(C)c3c2C)cc1 (configuration not stated)	dFosB act-1 28 (no result: miR122 inh) | dFosB act-2 inactive
CC(C)c1cn(CC[C@@H]2CC[C@H](NS(=O)(=O)Cc3ccccc3)[C@@H](CO)O2)nn1	none (no result: dFosB act-1, Rtt109 Vps75)
Cc1cc(NC(=O)CSc2nnc(NCc3ccccc3)s2)no1	dFosB act-1 22 | dFosB act-2 inactive
COCC(=O)N1CCC2(CC1)CN(Cc1cccc(OC)c1)[C@H](CO)c1c2c2ccc(OC)cc2n1C	none (no result: HIV Env fusion, dFosB act-1, miR122 inh, Cneo AK release, Rtt109 Vps75)
COc1ccccc1Nc1nnc(SCC(=O)Nc2cc(C)on2)s1	none (no result: HIV Env fusion, miR122 inh)
O=C(CSc1n[nH]c(=O)n1C1CC1)Nc1ccccc1	none
O=C(Nc1cccnc1)c1cc(-c2ccc(Cl)cc2Cl)on1	dFosB act-1 62 | dFosB act-2 inactive
Cc1cccc(COC[C@H](Cc2ccccc2)N2CCN(C(=O)c3cccc(C)c3)CCC2=O)c1	none (no result: dFosB act-1, miR122 inh, Cneo AK release, Rtt109 Vps75)
C/C=C/c1ccc([C@@H]2[C@@H](CO)N(C(=O)C3CC3)C23CN(S(=O)(=O)CC)C3)cc1	none (no result: dFosB act-1, miR122 inh, Cneo AK release, Rtt109 Vps75)
C[C@H](CO)N1C[C@H](C)[C@@H](CN(C)CC2CC2)Oc2c(NC(=O)CCC(F)(F)F)cccc2C1=O	none (no result: HIV Env fusion, dFosB act-1, miR122 inh, Cneo AK release, Rtt109 Vps75)
CC(C)NC(=O)Nc1ccc2c(c1)C(=O)N([C@H](C)CO)C[C@@H](C)[C@H](CN(C)C(=O)Nc1ccc(C(F)(F)F)cc1)OCCCC[C@@H](C)O2	none (no result: dFosB act-1, Rtt109 Vps75)
COc1ccc(/C=N/NC(=O)c2cc3c(ccc4ccccc43)o2)cc1OC	dFosB act-1 76.9 | dFosB act-2 inactive
CCOC(=O)c1c(NC(=O)C(NCCN(C)C)c2ccccc2)sc2c1CCCC2 (configuration not stated)	dFosB act-1 34.1 | dFosB act-2 inconclusive
CO[C@@H]1CN(C)C(=O)c2ccc(NC(=O)C3CC3)cc2OC[C@H](C)N(C(=O)C2CCOCC2)C[C@@H]1C	none (no result: HIV Env fusion, dFosB act-1, Rtt109 Vps75)
CCOc1ccc(C(=O)N/N=C/c2cc([N+](=O)[O-])cs2)cc1	dFosB act-1 21.2 (no result: miR122 inh, Cneo AK release) | dFosB act-2 inactive
O=C(Nc1ccc(F)cc1)N1CC(=O)N2[C@H](C1)[C@@H](c1ccc(C#CC3CC3)cc1)[C@@H]2CO	none (no result: HIV Env fusion, dFosB act-1, miR122 inh, Cneo AK release, Rtt109 Vps75)
COc1cc2c(cc1OC)C(C)N(C(=O)c1cc3c(=O)oc4ccc(C)cc4c3s1)CC2 (configuration not stated)	dFosB act-1 41 | dFosB act-2 inactive
Cc1ccc(NC(=O)CSC2=C(C#N)C(c3ccc4c(c3)OCO4)CC(=O)N2)cc1C (configuration not stated)	dFosB act-1 46 (no result: HIV Env fusion) | dFosB act-2 inactive
COc1ccccc1CCNC(=O)C1CCN(c2nnc(C)c3c(C)n(-c4ccc(C)cc4)nc23)CC1	none
Cc1cc(C(=O)N/N=C\c2ccc(COc3ccc([N+](=O)[O-])cc3)o2)ccc1[N+](=O)[O-]	dFosB act-1 36.0 (no result: INS-1E GSIS act) | dFosB act-2 inactive
O=C(NC1CCCC1)C(c1ccc(F)cc1)N(Cc1ccccc1)C(=O)c1csnn1 (configuration not stated)	none
Cc1ccccc1NC(=O)c1ccc(F)c(S(=O)(=O)N2CCN(c3ccccn3)CC2)c1	dFosB act-1 19.0 (no result: HIV Env fusion, miR122 inh, Cneo AK release) | dFosB act-2 inactive
Cc1ccc(CNC(=O)Cn2c(=O)n(-c3ccccc3)c(=O)c3sccc32)cc1	dFosB act-1 21 | dFosB act-2 inactive
